Test results published in ChEMBL document CHEMBL4513216, “Probing the Open Global Health Chemical Diversity Library for Multistage-Active Starting Points for Next-Generation Antimalarials” (ACS Infect Dis, 2020).

Assay: Toxicity liver stage against HepG2, at 10uM
Type: cell-based
Design: test concentration 10 uM, cell line HepG2-A16-CD81EGFP
Settings: human, HepG2-A16-CD81EGFP cells; read-out: INHIBITION
Summary of the method: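 Uninfected HepG2-A16-CD81EGFP cells, 3 × 10^3 per well, 1536-well, plated on prespotted compound at 10 μM final, parasite-free screening media added to match infected plates; puromycin 10 μM positive, DMSO 0.5% negative; run in parallel with 48 h PbLuc assay at 37 °C, 5% CO2; viability by CellTiter-Glo luminescence, normalized to controls.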

SMILES | cytotoxicity at 10 µM [%]
CCc1ccc(OCC(O)CN2CCN(CCO)CC2)cc1 (stereo not given) | -11.9
CNC(=O)c1cc2ccccc2n1C | 6.84
CC(C)(C)CN1CC[C@H](c2nnc(Cc3c[nH]c4ccccc34)o2)C1 | -3.9
CN1CCC[C@H]1c1nc(-c2cncnc2N)no1 | 2.6
CNC(=O)[C@@H]1[C@H]2CNCCN2C[C@H]1c1ccccc1 | 3.28
C/C(NC(=O)c1ccco1)=C1/C(=O)C[C@@H]2[C@H]1C2(C)C | 2.41
Cn1ccc2cc(C(=O)Nc3nc[nH]n3)ccc21 | 1.69
O=C(CC1CSc2nccc(=O)n21)NCc1cc(-c2ccco2)on1 (stereo not given) | -11.3
CNC(=O)C1CCCN(c2nc3c(-c4ccccc4)csc3c(=O)[nH]2)C1 (stereo not given) | -1.03
CN(C)S(=O)(=O)NCCn1nc(-c2ccccc2)n(C)c1=O | -2.17
O=C(c1ccccc1)N1Cc2nccn2CC(Cn2ncccc2=O)C1 (stereo not given) | 10.4
CS(=O)(=O)N1CC[C@H]2O[C@H](C(=O)NCc3cccnc3)CC[C@H]21 | -7.24
O=C(c1ncccn1)N1C[C@@H]2COC[C@]2(COCc2cccnc2)C1 | -1.9
CN(C)CCOCC1CN(C(=O)[C@H]2CCCO2)Cc2ccnn2C1 (stereo not given in full) | -0.422
Cc1ncc2c(n1)CCCC2NC(=O)c1ccccc1C(=O)O (stereo not given) | -11.7
CN1CCN(C(=O)COCc2nc(-c3ccncc3)no2)CC1 | 14.6
Cn1ccc(NC(=O)CN2CCN(C3CCCC3)C(=O)C2)n1 | 4.31
CN1CCCC(c2nccnc2-c2cccc(Cl)c2)C1 (stereo not given) | 3.57
CC1CCN(c2nc(O)cc(C3CC(=O)N(C4CCCCC4)C3)n2)CC1 (stereo not given) | 3.81
CCN1CCN(c2ncc(-c3cc(C)no3)c(-c3ccco3)n2)CC1 | -11
CCN(CC)CCn1cc(NC(=O)CNc2ccccc2OC)cn1 | 6.19
Cc1nc(CN(C)C(=O)CNC(=O)c2ccc(C#N)cc2)cs1 | 12.5
N#CCc1ccc(NC(=O)N[C@H](CO)Cc2ccc(O)cc2)cc1 | -1.8
Cc1ccc(F)cc1S(=O)(=O)NCc1cccc(CS(C)(=O)=O)c1 | -10.6
CC(C)(NC(=O)Nc1cnn(CC2CCCO2)c1)c1nccs1 (stereo not given) | -2.64
COc1ncc(NCc2cc(C#N)cs2)cc1C(N)=O | 3.8
OC1(CNCc2cnc(N3CCOCC3)nc2)CCCCC1 | -2.41

SMILES | cytotoxicity at 10 µM [%]
COc1ccc(N(CCC(N)=O)C(=O)CSc2ccc(F)c(F)c2)cc1 | 4.13
CN1C(=O)c2ccc(NC(=O)CSc3ccc4c(c3)CCC4)cc2C1=O | 0.0636
COc1cc(NC(=O)c2cc(Cl)ccc2F)c(C(=O)N(C)C)cc1OC | -2.61
Cc1nc(CN2CCC(N(C)Cc3noc(C(C)C)n3)C2)oc1C (stereo not given) | 4.63
Cc1cccc(OC2CCN(c3nccnc3C#N)CC2)n1 | 1.1
Cc1noc(C)c1CS(=O)(=O)C(C)C(=O)N(C)c1ccccc1 (stereo not given) | -1.58
O=C1CN(C(=O)CNC(CC(F)(F)F)c2ccc(F)cc2)CCN1 (stereo not given) | 10.4
Cc1cc(NC(=O)Cn2ccccc2=O)n(C)n1 | -7.32
Cn1cc(CNCCOc2ccc(F)c(F)c2)c(-c2cccnc2)n1 | -2.53
Cc1nc([C@@H]2C[C@@H]3CCN(C(=O)Cc4cccs4)C[C@H]3O2)no1 | 3.27
COC[C@@H]1CC[C@H]2[C@H](CCN2S(=O)(=O)c2cccc(F)c2)O1 | 2.24
Cn1cccc1C(=O)N1CCC2(CC1)CN(c1cncnc1)C(=O)CO2 | 4.35
CCCc1cc(CN(C)C2CC(C)(C)NC(C)(C)C2)n[nH]1 | -16.7
COc1ccc(NC(=O)CCN2CC=C(c3cnn(C)c3)CC2)c(C)c1 | -4.08
O=C(c1ccccc1C1CCNC1)N1CCC(N2CCC(O)CC2)CC1 (stereo not given) | -8.3
N#Cc1cccnc1N1CCN(S(=O)(=O)NCc2ccccc2)CC1 | 6.1
CC(=O)Cc1c(C)nn(-c2cncc(N)c2)c1C | -4.05
N#Cc1cccnc1Oc1cc(F)c(CN2CCCC2)c(Cl)c1 | -13.9
COCc1nc(CN2CCC3(CCCO3)CCC2=O)no1 (stereo not given) | -10.3
O=S(=O)(Cc1ccccc1)NCc1ccco1 | 0.0906
O=C1N(Cc2cccc(F)c2F)CCCC1(O)CNC1CCCC1 (stereo not given) | 13.8
O=c1oc(-c2ccc(F)cc2)nn1CN1CCSCC1 | 0.449
Fc1ccc(-c2nnc(CN3CCCC3Cn3cccn3)o2)cc1 (stereo not given) | -5.65
Cc1csc(C2CCCCN2C(=O)c2cn[nH]c2C)n1 (stereo not given) | -1.53
Cc1nn(C)c(N(C)C)c1CNCc1ccc2c(c1)OCO2 | -2.51
COc1ccc(OCCN2CCC(c3ccnn3CCO)CC2)cc1 | -6.9
c1ccc2c(N3CCCCC3Cn3cccn3)ncnc2c1 (stereo not given) | -5.33

SMILES | cytotoxicity at 10 µM [%]
CN1CCCC1CNC(=O)CCCOc1cccc(F)c1 (stereo not given) | -9.54
Cc1ccc(CN(C)C(=O)CN2CCOC(Cn3cccn3)C2)o1 (stereo not given) | -0.906
c1ccc(-n2cc(CNC3CCc4ncnn4C3)cn2)cc1 (stereo not given) | -26.6
Cc1cnc(C(=O)NCc2ccnc(N(C)C)c2)cn1 | -1.07
CC(C)(C)c1cn2nc(N3CCCC3Cn3cccn3)sc2n1 (stereo not given) | -23.8
CCc1nccn1C1CCCN(C(=O)c2ccc(C(=O)NC)nc2)C1 (stereo not given) | -6.33
Cc1ccccc1-c1cc(C(=O)NCCN2CCCS2(=O)=O)[nH]n1 | -12.9
Cc1nc(CNCc2c(C)nn(C)c2N2CCOCC2)cs1 | -7.44
CCC(O)CN1CCN(C(=O)c2cccn2Cc2cccs2)CC1 (stereo not given) | -5.74
Cc1nn(C)c(C)c1C(C)NC(=O)Nc1cccnc1N1CCCC1 (stereo not given) | -6.88
Cc1noc(C(C)C)c1C(=O)NCCN1CCCCCC1=O | -9.07
CN(C)C1COC2(CCN(Cc3nccs3)CC2)C1 (stereo not given) | 2.02
Cc1occc1C(=O)N1C[C@@H]2OCCN(c3ncccn3)[C@@H]2C1 | 7.34
O=C1CCC2(CCN(Cc3nccs3)CC2)N1Cc1ccccc1 | 1.54
O=C(C1CC1)N1Cc2[nH]nc(COCc3cccnc3)c2C1 | 0.997
O=C(c1ccc[nH]1)N1CCc2c(COCc3ccncc3)cncc2C1 | 14.7
CN(C)CCN1CCCC12CCN(C(=O)c1cccnc1)CC2 | 4.68
CN(C)C(=O)COC[C@@H]1CC[C@H]2[C@H](CCN2c2ccccn2)O1 | 10
Cc1ccc(CN2CCOC3(COCCN(C(C)C)C3)C2)s1 (stereo not given) | -0.82
O=C(NCc1cn2c(n1)CN(Cc1nccs1)CC2)C1CCC1 | 4.61
c1nc(COCC2CC2)c2n1CCCN(CC1CC1)C2 | -4.77
COc1ccc(CN2CCOCC3(CCN(C4CCOCC4)C3)C2)cc1 (stereo not given) | 0.466
CN(C)S(=O)(=O)N1C[C@@H](OCc2cccnc2)[C@H]2OCCC[C@H]21 | 0.74
O=C(NC1CC1)[C@H]1C[C@H]2OCC[C@H]2N(Cc2cccc3ccccc23)C1 | 2.64
CN(C)C(=O)N1C[C@H]2CC[C@@H](C1)N(Cc1nnc(-c3ccco3)o1)C2 | 5.9
CC(C)CCN1C[C@@H]2C[C@H](C(=O)NCc3ccccc3)[C@H](C1)O2 | -2
